Screening results deposited in PubChem BioAssay by several laboratories.
Only some compounds are listed: those with a hit (about 0.99% of all), similar ones and a draw of the others.
MT1-MMP act inh: MT1-MMP (human) activation inhibition; GFP/RFP ratio change, % at 20 µM; P50281; HT1080 RFP-PRO-GFP cells, GFP/RFP ratio fluorescence, overnight; percent of plate control window, DMSO zero; actives 0.061% (n = 360,000);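 active = GFP/RFP ratio change of at least 30% with cell ATP level not reduced by more than half and red fluorescence within 50% of control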
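Test system: HT1080 cells expressing an RFP-PRO-GFP fluorescent reporter construct / Compound dosing: single-point 20 µM compound, 1% DMSO / Schedule: cells overnight before dosing, compound overnight, 37 °C, 5% CO2 / Evaluation: GFP/RFP fluorescence ratio / Control set: DMSO and RFP-L50D-GFP cell wells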
TLR4-MyD88 BLA: blocks binding of human TLR4 to MyD88; actives 0.18% (n = 200,000); inhibition, % at 8.4 µM; HeLa CL3-4 TLR4/MyD88 BLA complementation, FRET ratio; AID 861; in the data active = inhibition above about 25%;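 also: 0% = vehicle and 100% = reference inhibitor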
NOD2 RIPK2 PPI: inhibitors of human NOD2-RIPK2 interaction; O43353; CHO BLA complementation NOD2-RIPK2, CCF4 ratio; inhibition, % at 4.98 µM; actives 0.38% (n = 360,000); in the data active = inhibition above about 21%;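 also: 0% = vehicle only and 100% = reference blocker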
TLR9-MyD88 block: inhibitors of human TLR9-MyD88 binding; Q9NR96+Q99836; CHO BLA complementation TLR9-MyD88, CCF4 FRET ratio; inhibition, % at 4.98 µM; actives 0.21% (n = 340,000); AID 504734;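 active = inhibition above the mean over all tested compounds plus 3 SD, cut at about 21% in these data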;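 also: 0% = DMSO only wells and 100% = clavulanate BLA inhibitor control wells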
SKN-1 block: inhibitors of C. elegans SKN-1; C. elegans VP596 Pgst-4::GFP/RFP ratio, acrylamide-induced, 24 h; actives 0.49% (n = 360,000); inhibition, % at 21.8 µM;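 active = interference check ratio from 0.5 to 1.5 plus GFP to RFP signal ratio inhibition reaching or exceeding a fixed threshold, cut at about 30% in these data, passing the limit was not always enough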
TLR4 MyD88 cnf: TLR4-MyD88 interaction inhibition confirmed; shares compounds with TLR4-MyD88 BLA; HeLa CL3-4 BLA complementation, CCF4 FRET ratio; actives 50% (n = 350); inhibition, % at 8.4 µM;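 active = mean inhibition across three repeat runs above about 25% carried over from the earlier screen, limit read from the data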;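 also: plate controls were DMSO only for no effect and clavulanic acid blocking BLA at full dose for full effect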
BLA inh HeLa: counter-screen for TLR4-MyD88 inhibitors: beta-lactamase reporter inhibitors | shares compounds with TLR4-MyD88 BLA | HeLa BLA reporter, CCF4 FRET ratio | inhibition, % at 8.4 µM | actives 63% (n = 350) | AID 1237;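 active = mean inhibition over three repeats above about 26% taken from the earlier screen, limit read from the data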;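 also: HeLa cells stably expressing beta-lactamase reporter as counterscreen for TLR4-MyD88 inhibitors; 0% = DMSO and 100% = clavulanic acid full inhibition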
TLR9-MyD88 conf: TLR9-MyD88 interaction inhibition, confirmation. shares compounds with TLR9-MyD88 block. CHO TLR9/MyD88 BLA complementation, CCF4 FRET ratio. inhibition, % at 4.98 µM. actives 51% (n = 680). AID 540250;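 active = mean inhibition across three repeats above about 21% taken from the earlier screen, limit read from the data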;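 also: blue over green emission ratio reports constitutive TLR9 MyD88 association via BLA complementation; 0% = DMSO vehicle wells and 100% = clavulanate BLA inhibitor wells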
BLA counter-1: beta-lactamase reporter inhibition, counter-screen artifact; shares compounds with TLR9-MyD88 block; CHO-BLA cells, CCF4 FRET ratio, BLA reporter; inhibition, % at 4.98 µM; actives 7% (n = 680);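 active = mean inhibition above a 50% cutoff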;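 also: counterscreen of TLR9-MyD88 hits on CMV-driven BLA in CHO-K1 cells; 0% = DMSO alone and 100% = clavulanate blocking BLA; higher means less blue over green ratio so more BLA blockade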
TLR9 CHO tox: CHO cell toxicity counter-screen for TLR9-MyD88 inhibitors | shares compounds with TLR9-MyD88 block | TLR9-MyD88 CHO cells cytotoxicity, luminescence | inhibition, % at 4.98 µM | actives 39% (n = 680) | AID 588336; in the data active = inhibition above about 11%
NOD2 RIPK2 conf: NOD2-RIPK2 interaction inhibition confirmed; shares compounds with NOD2 RIPK2 PPI; CHO cells, NOD2-RIPK2 BLA complementation, CCF4 FRET; inhibition, % at 4.98 µM; actives 70% (n = 1,200);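 active = mean inhibition across replicates above a set limit taken from the earlier primary screen, cut at about 21% in these data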;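 also: 0% = DMSO-only wells and the high end = clavulanate BLA-blocked wells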
BLA counter-2: NOD2-RIPK2 counterscreen BLA reporter activity. inhibition, % at 4.98 µM. shares compounds with NOD2 RIPK2 PPI. actives 57% (n = 1,200). CHO BLA reporter, CCF4 FRET ratio;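 active = mean inhibition above the low-control mean inhibition plus three low-control SD, cut at about 11% in these data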;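 also: 0% = DMSO only wells and 100% = clavulanate high control wells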
* = called active by the depositor; · = no result given.

SMILES | MT1-MMP act inh | TLR4-MyD88 BLA | NOD2 RIPK2 PPI | TLR9-MyD88 block | SKN-1 block | TLR4 MyD88 cnf | BLA inh HeLa | TLR9-MyD88 conf | BLA counter-1 | TLR9 CHO tox | NOD2 RIPK2 conf | BLA counter-2
CCCSCCCNC(=O)Cn1c(=O)c2cccn2c2ccccc21 | 1 | · | -6 | -1 | 3 | · | · | · | · | · | · | ·
CC(C)(C)NC(=O)C(c1ccc(-c2ccccc2)cc1)N(C[C@H]1CC[C@@H]([C@@H]2CC[C@H](CO)O2)O1)C(=O)c1ccccc1F (stereo partly drawn) | 0 | · | 10 | -7 | 24 | · | · | · | · | · | · | ·
Cc1nn(C)c(C)c1N1C(=O)c2cccc3c(Br)ccc(c23)C1=O | -201 | 66* | 56* | 48* | 8 | 52* | 92* | 29* | 33 | 6 | 51* | 42*
CC1(C(=O)NCc2cccc(C(F)(F)F)c2)CCN1C1Cc2ccccc2C1 (stereo not drawn) | -3 | · | 11 | · | -4 | · | · | · | · | · | · | ·
Clc1ccc(-c2nc3cnccn3c2NC2CCCC2)cc1 | -2 | 32* | 25* | 24* | 14 | 10 | 22 | 15 | 15 | -1 | 34* | 34*
CC(C)Cc1nnc(NC(=O)CC(C)c2ccccc2)s1 (stereo not drawn) | 0 | · | 0 | 9 | 9 | · | · | · | · | · | · | ·
CC(OC(=O)c1c2c(nc3ccccc13)/C(=C\c1ccc3c(c1)OCO3)CCC2)C(=O)Nc1ccc(S(N)(=O)=O)cc1 (stereo not drawn) | -103 | 12 | 4 | 5 | 14 | · | · | · | · | · | · | ·
N#Cc1ccc(/C=C\c2nccc3c2[nH]c2ccccc23)cc1 | -24 | 33* | 26* | 21* | 9 | 18 | 54* | 18 | 36 | 13* | 37* | 56*
O=C1c2cccc3c(O)ccc(c23)C(=O)N1Cc1ccccc1 | -217 | 32* | 42* | 26* | -27 | 11 | 34* | · | · | · | 46* | 56*
O=S(=O)(c1ccc(NC(=S)N/N=C/c2c3ccccc3cc3ccccc23)cc1)N1CCOCC1 | -12 | 39* | 22* | 4 | 25 | 19 | 43* | · | · | · | 49* | 53*
CCCNC(=O)COC(=O)c1ccccc1C(=O)c1ccc(Cl)c([N+](=O)[O-])c1 | -11 | 26* | 38* | 17 | -10 | 24 | 7 | · | · | · | 62* | 11*
CC(CC(F)(F)F)N1CCC(n2nccc2NC(=O)CCCc2ccccc2)CC1 (stereo not drawn) | -3 | · | -2 | -12 | 13 | · | · | · | · | · | · | ·
Cc1nc2ccccc2c(=O)n1-c1cccc(NC(=O)c2cccs2)c1 | 2 | · | -2 | -8 | -13 | · | · | · | · | · | · | ·
CCOC(=O)Cc1csc(N/N=C\c2ccc(N(C)C)cc2)n1 | 1 | · | -2 | 5 | 19 | · | · | · | · | · | · | ·
O=C(Nc1cc(Cl)cc(Cl)c1)N[C@@H]1CC[C@@H](CCNS(=O)(=O)c2cccc(F)c2)O[C@@H]1CO | -1 | · | -9 | · | -5 | · | · | · | · | · | · | ·
CN(CC(=O)Nc1ccc(Cl)c(C(F)(F)F)c1)C(=O)COC(=O)C1CC2CCCC(C1)C2=O (stereo not drawn) | 2 | · | -6 | -2 | 27 | · | · | · | · | · | · | ·
Fc1ccc(C2=NN(c3ccccc3)C(c3ccco3)C2)cc1 (stereo not drawn) | -4 | -13 | -2 | -6 | -1 | · | · | · | · | · | · | ·
Cc1cc(Cl)n2c(nc3cc(F)c(F)cc32)c1C#N | 9 | 75* | 63* | 71* | 16 | 72* | 86* | 66* | 54* | 101* | 90* | 82*
O=C(Nc1ccncc1)Nc1cccc(Cl)c1Cl | -6 | · | -15 | 10 | 17 | · | · | · | · | · | · | ·
Cc1ccc(-c2cc(-c3ccccc3)c3c(N)c(S(C)(=O)=O)sc3n2)cc1 | -8 | 28* | 35* | 46* | 16 | 31* | 50* | · | · | · | 62* | 71*
COc1ccc2nc(/C(C#N)=C\c3ccc(Oc4ccc([N+](=O)[O-])cn4)cc3)[nH]c2c1 | -14 | 0 | 13 | 6 | 12 | · | · | · | · | · | · | ·
COCCCNc1ccn2nc(-c3ccc(Cl)cc3)cc2n1 | -2 | · | -9 | · | 14 | · | · | · | · | · | · | ·
Nc1ccc(/C=C/C(=O)c2cccs2)cc1 | -7 | 25* | 30* | 23* | 19 | 17 | 37* | 9 | 11 | -3 | 40* | 34*
CN(CCOc1ccc(Cl)cc1)C(=O)c1cc(-c2ccco2)nc2ccccc12 | -3 | · | 2 | 4 | 4 | · | · | · | · | · | · | ·
CCCCCCCCCCCCCCCC[N+](C)(C)CC | -6 | · | 6 | 0 | 32 | · | · | · | · | · | · | ·
SMILES | MT1-MMP act inh | TLR4-MyD88 BLA | NOD2 RIPK2 PPI | TLR9-MyD88 block | SKN-1 block | TLR4 MyD88 cnf | BLA inh HeLa | TLR9-MyD88 conf | BLA counter-1 | TLR9 CHO tox | NOD2 RIPK2 conf | BLA counter-2
COc1cc2c3nnc(-c4ccc(F)cc4)c-3cn(Cc3cccc(C)c3)c2cc1OC | -3 | 44* | 55* | 41* | -42 | 14 | 60* | 26* | 44 | -2 | 73* | 75*
O=c1c2c([N+](=O)[O-])cc([N+](=O)[O-])cc2sn1Cc1ccccc1 | 0 | · | 26* | 32* | 15 | · | · | 20 | 5 | 95* | 12 | 9
COc1ccc(OCCNC(=O)/C=C/c2ccc([N+](=O)[O-])cc2)cc1 | 4 | -8 | -9 | 1 | 7 | · | · | · | · | · | · | ·
CCCCNC(=O)COC(=O)c1c2c(nc3ccccc13)/C(=C/c1cccs1)CC2 | -6 | 56* | 52* | 48* | 9 | 50* | 83* | 43* | 46 | 6 | 67* | 77*
Cc1nn(C)c(C)c1N1C(=O)c2cccc3c(N)ccc(c23)C1=O | -318 | 29* | 34* | 29* | -80 | 20 | 44* | 15 | 19 | 3 | 44* | 44*
COc1cc2c3nnc(-c4ccc(F)cc4)c-3cn(Cc3ccc(C)cc3)c2cc1OC | -51 | 48* | 51* | 27* | -14 | 26* | 81* | 59* | 61* | 8 | 84* | 86*
COc1cccc(CN2CCNC(=O)C2CC(=O)NCC2CCOCC2)c1 (stereo not drawn) | 1 | · | 8 | 4 | 5 | · | · | · | · | · | · | ·
CCN(CC)c1ccc2c(c1)oc(=O)c1c(Cl)cc(=O)oc12 | -119 | 80* | 62* | 50* | -8 | 87* | 109* | 51* | 74* | 73* | 89* | 84*
